Source: ChEMBL document CHEMBL1147665, “Design, synthesis, and biological evaluation of 4-alkyliden-beta lactams: new products with promising antibiotic activity against resistant bacteria” (J Med Chem, 2006)
In brackets after ≈: the same amount, converted by molar mass.

Columns and labels:
Type in all cases: functional
Streptococcus pyogenes = assay: Antibacterial activity against Streptococcus pyogenes
How it was run: (§1)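 Broth microdilution MIC per CLSI guidelines in Mueller-Hinton broth: serial 2-fold dilutions, inoculum 5 × 10⁵ CFU/mL in equal volume, 35 °C for 16-20 h. MIC = lowest concentration with no visible turbidity. Recent clinical isolates (43 total, Gram-positive and Gram-negative); values given as MIC ranges, MIC₅₀ and MIC₉₀ per species.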

Streptococcus pneumoniae = assay: Antibacterial activity against Streptococcus pneumoniae; how it was run: as §1
Enterococcus = assay: Antibacterial activity against Enterococcus spp; how it was run: as §1
Staphylococcus aureus [1] = assay: Antibacterial activity against methicillin-susceptible Staphylococcus aureus; how it was run: as §1
[2] = tested on: Staphylococcus epidermidis; assay: Antibacterial activity against Staphylococcus epidermidis; how it was run: as §1
Haemophilus influenzae = assay: Antibacterial activity against Haemophilus influenzae; how it was run: as §1
Staphylococcus aureus [3] = assay: Antibacterial activity against methicillin-resistant Staphylococcus aureus
How it was run: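 Clinical isolates (3 MRSA in a 43-strain panel). Broth microdilution per CLSI, serial 2-fold dilutions in Mueller-Hinton broth, inoculum 5 × 10⁵ CFU/mL, 35 °C for 16-20 h. MIC = lowest concentration with no visible turbidity; reported as MIC range, MIC₅₀ and MIC₉₀ across isolates.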

Structure (SMILES)	MIC50 (Streptococcus pyogenes)	MIC90 (Streptococcus pyogenes)	MIC50 (Streptococcus pneumoniae)	MIC90 (Streptococcus pneumoniae)	MIC50 (Enterococcus)	MIC90 (Enterococcus)	MIC50 (Staphylococcus aureus [1])	MIC90 (Staphylococcus aureus [1])	MIC50 [2]	MIC90 [2]	MIC50 (Haemophilus influenzae)	MIC90 (Haemophilus influenzae)	MIC50 (Staphylococcus aureus [3])	MIC90 (Staphylococcus aureus [3])
CCOC(=O)/C=C1\NC(=O)[C@@H]1[C@@H](C)OC(=O)c1cc(OC)c(OC)c(OC)c1	128 µg/mL (≈ 325 µM)	> 128 µg/mL	128 µg/mL (≈ 325 µM)	128 µg/mL (≈ 325 µM)	> 128 µg/mL	> 128 µg/mL	> 128 µg/mL	> 128 µg/mL	128 µg/mL (≈ 325 µM)	> 128 µg/mL	128 µg/mL (≈ 325 µM)	> 128 µg/mL		
CCOC(=O)/C=C1\NC(=O)[C@@H]1[C@@H](C)OC(=O)c1ccc(O)cc1	128 µg/mL (≈ 401 µM)	> 128 µg/mL	128 µg/mL (≈ 401 µM)	128 µg/mL (≈ 401 µM)	> 128 µg/mL	> 128 µg/mL	> 128 µg/mL	> 128 µg/mL	8 µg/mL (≈ 25.1 µM)	> 128 µg/mL				
COc1cc(C(=O)O[C@H](C)[C@H]2C(=O)N/C2=C\C(=O)O)cc(OC)c1OC	> 128 µg/mL	> 128 µg/mL	128 µg/mL (≈ 350 µM)	128 µg/mL (≈ 350 µM)	> 128 µg/mL	> 128 µg/mL	> 128 µg/mL	> 128 µg/mL	> 128 µg/mL	> 128 µg/mL	128 µg/mL (≈ 350 µM)	128 µg/mL (≈ 350 µM)		
C[C@@H](O[Si](C)(C)C(C)(C)C)[C@H]1C(=O)N/C1=C\C(=O)OCc1ccccc1	128 µg/mL (≈ 341 µM)	> 128 µg/mL	128 µg/mL (≈ 341 µM)	128 µg/mL (≈ 341 µM)	> 128 µg/mL	> 128 µg/mL	> 128 µg/mL	> 128 µg/mL	> 128 µg/mL	> 128 µg/mL	128 µg/mL (≈ 341 µM)	> 128 µg/mL		
COc1cc(C(=O)O[C@H](C)[C@H]2C(=O)N/C2=C\C(=O)O)cc(OC)c1O	> 128 µg/mL	> 128 µg/mL	128 µg/mL (≈ 364 µM)	128 µg/mL (≈ 364 µM)	> 128 µg/mL	> 128 µg/mL	> 128 µg/mL	> 128 µg/mL	> 128 µg/mL	> 128 µg/mL	128 µg/mL (≈ 364 µM)	128 µg/mL (≈ 364 µM)		
C[C@@H](O[Si](C)(C)C(C)(C)C)[C@H]1C(=O)N/C1=C\C(=O)OCc1cc(O)cc(O)c1	32 µg/mL (≈ 78.5 µM)	32 µg/mL (≈ 78.5 µM)	32 µg/mL (≈ 78.5 µM)	32 µg/mL (≈ 78.5 µM)	128 µg/mL (≈ 314 µM)	128 µg/mL (≈ 314 µM)	64 µg/mL (≈ 157 µM)	64 µg/mL (≈ 157 µM)	128 µg/mL (≈ 314 µM)	> 128 µg/mL			64 µg/mL (≈ 157 µM)	128 µg/mL (≈ 314 µM)
C[C@@H](O[Si](C)(C)C(C)(C)C)[C@H]1C(=O)N/C1=C\C(=O)OCc1cc(C(F)(F)F)cc(C(F)(F)F)c1	128 µg/mL (≈ 250 µM)	> 128 µg/mL	128 µg/mL (≈ 250 µM)	> 128 µg/mL	> 128 µg/mL	> 128 µg/mL	> 128 µg/mL	> 128 µg/mL	> 128 µg/mL	> 128 µg/mL	> 128 µg/mL	> 128 µg/mL		
CCOC(=O)C[C@H]1NC(=O)[C@@H]1[C@@H](C)O[Si](C)(C)C(C)(C)C	> 128 µg/mL	> 128 µg/mL	> 128 µg/mL	> 128 µg/mL	> 128 µg/mL	> 128 µg/mL	> 128 µg/mL	> 128 µg/mL	> 128 µg/mL	> 128 µg/mL	128 µg/mL (≈ 406 µM)	> 128 µg/mL		
CCOC(=O)/C=C1\NC(=O)[C@@H]1[C@@H](C)OC(=O)c1cc(OCc2ccccc2)c(O)c(OCc2ccccc2)c1	> 128 µg/mL	> 128 µg/mL	> 128 µg/mL	> 128 µg/mL	> 128 µg/mL	> 128 µg/mL	> 128 µg/mL	> 128 µg/mL	> 128 µg/mL	> 128 µg/mL	128 µg/mL (≈ 241 µM)	128 µg/mL (≈ 241 µM)		
COc1cc(C(=O)O[C@H](C)[C@H]2C(=O)N/C2=C\C(=O)OCc2ccccc2)cc(OC)c1OC	128 µg/mL (≈ 281 µM)	> 128 µg/mL	> 128 µg/mL	> 128 µg/mL	128 µg/mL (≈ 281 µM)	> 128 µg/mL	8 µg/mL (≈ 17.6 µM)	16 µg/mL (≈ 35.1 µM)	4 µg/mL (≈ 8.78 µM)	16 µg/mL (≈ 35.1 µM)	> 128 µg/mL	> 128 µg/mL	128 µg/mL (≈ 281 µM)	128 µg/mL (≈ 281 µM)
C[C@@H](O[Si](C)(C)C(C)(C)C)[C@H]1C(=O)N/C1=C\C(=O)N[C@@H](Cc1ccc(O)cc1)C(=O)OC(C)(C)C	> 128 µg/mL	> 128 µg/mL	> 128 µg/mL	> 128 µg/mL	> 128 µg/mL	> 128 µg/mL	> 128 µg/mL	> 128 µg/mL	> 128 µg/mL	> 128 µg/mL	> 128 µg/mL	> 128 µg/mL		
